Source: ChEMBL document CHEMBL1154697, “Design, synthesis and docking studies of new furobenzopyranones and pyranobenzopyranones as photoreagent towards DNA and as antimicrobial agents” (2010)

Key:
Type in all cases: functional
Bacillus subtilis [1] = assay: Antimicrobial activity against Bacillus subtilis pretreated 3 hrs before UV photosensitization measured after overnight reincubation under dark condition by agar plate disc diffusion method
Method in brief: (§1)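 B. subtilis 18 h broth culture (0.02 ml) mixed into 10 ml liquefied nutrient agar (beef extract, peptone, K2HPO4, agar). Each dish carries a DMF disc and a xanthotoxin disc (10 mg/ml DMF). Test plates kept dark at 37 °C for 3 h for diffusion, then uncovered and exposed to 365 nm UV for 20 min. A duplicate plate left unirradiated in the incubator overnight. Inhibition zones measured.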

Bacillus subtilis [2] = assay: Antimicrobial activity against 20 mins UV photosensitized Bacillus subtilis measured after overnight reincubation under dark condition by agar plate disc diffusion method; method in brief: as §1
Staphylococcus aureus = assay: Antibacterial activity against Staphylococcus aureus at 50 mg/mL after 48 hrs by agar plate disc diffusion method; conditions: read-out: IZ
Method in brief: (§2)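 Discs placed on nutrient agar plates (15 ml agar seeded with 0.2 mL of 18 h liquid culture of each organism); plates incubated 37 °C for 48 h, inhibition zone diameter read in mm around each disc. DMF-impregnated discs as solvent control; tetracycline (antibacterial) and amphotericin B (antifungal) references run concurrently.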

Escherichia coli = assay: Antibacterial activity against Escherichia coli at 50 mg/mL after 48 hrs by agar plate disc diffusion method; conditions: read-out: IZ; method in brief: as §2
Candida albicans = assay: Antifungal activity against Candida albicans at 50 mg/mL after 48 hrs by agar plate disc diffusion method; conditions: read-out: IZ; method in brief: as §2

| SMILES | inhibition zone (IZ) (Bacillus subtilis [1]) [millimeter] | inhibition zone (IZ) (Bacillus subtilis [2]) [millimeter] | zone of inhibition at 50000 µg/mL (Staphylococcus aureus) [mm] | zone of inhibition at 50000 µg/mL (Escherichia coli) [mm] | zone of inhibition at 50000 µg/mL (Candida albicans) [mm] |
| --- | --- | --- | --- | --- | --- |
| Cc1c(C(=O)NNC(=S)NCc2ccccc2)c(=O)oc2ccc3c(-c4ccccc4)cc(=O)oc3c12 | 18 | 22 | 30 | 20 | – |
| COc1c2occc2cc2ccc(=O)oc12 [METHOXSALEN] | – | 12 | – | – | – |
| COc1c2occc2c(OC)c2c(C)c(C(=O)NN)c(=O)oc12 | 12 | 14 | – | 18 | – |
| COc1c2occc2c(OC)c2c(C)c(C(=O)NNC(=S)NCc3ccccc3)c(=O)oc12 | 10 | 12 | – | – | – |
| C[C@@H]1[C@H](O)[C@@H](C)/C=C/C=C/C=C/C=C/C=C/C=C/C=C/[C@H](O[C@@H]2O[C@H](C)[C@@H](O)[C@H](N)[C@@H]2O)C[C@@H]2O[C@](O)(C[C@@H](O)C[C@@H](O)[C@H](O)CC[C@@H](O)C[C@@H](O)CC(=O)O[C@H]1C)C[C@H](O)[C@H]2C(=O)O [AMPHOTERICIN B] | – | – | – | – | 30 |
| Cc1c(-c2nnc(S)n2Cc2ccccc2)c(=O)oc2ccc3c(-c4ccccc4)cc(=O)oc3c12 | – | 12 | – | – | – |
| CN(C)[C@@H]1C(O)=C(C(N)=O)C(=O)[C@@]2(O)C(O)=C3C(=O)c4c(O)cccc4[C@@](C)(O)[C@H]3C[C@@H]12 [TETRACYCLINE] | 30 | – | 36 | 34 | – |
| COc1c2occc2c(OC)c2c(C)c(-c3nnc(S)n3Cc3ccccc3)c(=O)oc12 | – | 11 | – | – | – |
